Source: article PMC9052103 (RSC Advances, 2020)
Converted amounts (≈) assume the structure as drawn.

Assays:
Assay type in all cases: cell-based
S. aureus ATCC 29213 [1] = experiment: MIC, 96-well microtiter broth dilution; conditions: Staphylococcus aureus, ATCC29213, read-out: MIC S. aureus ATCC 29213
S. aureus ATCC 43300 = experiment: MIC, 96-well microtiter broth dilution; conditions: Staphylococcus aureus, ATCC43300|MRSA, read-out: MIC S. aureus ATCC 43300
S. aureus ATCC BAA-41 = experiment: MIC, 96-well microtiter broth dilution; conditions: Staphylococcus aureus, ATCCBAA41|MRSA, read-out: MIC S. aureus ATCC BAA-41
S. aureus ATCC BAA-1747 = experiment: MIC, 96-well microtiter broth dilution; conditions: Staphylococcus aureus, ATCCBAA1747|MRSA, read-out: MIC S. aureus ATCC BAA-1747
S. aureus ATCC BAA-1720 = experiment: MIC, 96-well microtiter broth dilution; conditions: Staphylococcus aureus, ATCCBAA1720|MRSA, read-out: MIC S. aureus ATCC BAA-1720
E. faecalis ATCC 29212 = experiment: MIC, 96-well microtiter broth dilution; conditions: Enterococcus faecalis, ATCC29212, read-out: MIC E. faecalis ATCC 29212
E. faecium ATCC 49624 = experiment: MIC, 96-well microtiter broth dilution; conditions: Enterococcus faecium, ATCC49624, read-out: MIC E. faecium ATCC 49624
E. faecium ATCC 700221 = experiment: MIC, 96-well microtiter broth dilution; conditions: Enterococcus faecium, ATCC700221, read-out: MIC E. faecium ATCC 700221
[2] = system: S. epidermidis ATCC 12228; experiment: MIC, 96-well microtiter broth dilution; conditions: Staphylococcus epidermidis, ATCC12228, read-out: MIC S. epidermidis ATCC 12228
E. coli ATCC 25922 = experiment: MIC, 96-well microtiter broth dilution; conditions: Escherichia coli, ATCC25922, read-out: MIC E. coli ATCC 25922
E. coli ATCC 8739 = experiment: MIC, 96-well microtiter broth dilution; conditions: Escherichia coli, ATCC8739, read-out: MIC E. coli ATCC 8739
E. coli ATCC BAA-2469 = experiment: MIC, 96-well microtiter broth dilution
S. aureus ATCC 29213 [3] = experiment: In vitro drug resistance development, serial passage
Procedure, shortened: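 Serial passage against S. aureus ATCC 29213: culture from the 0.5 × MIC well of the prior MIC plate diluted to 5 × 10^5 CFU mL−1 and exposed to a range of test compound concentrations. MIC read after 24 h at 37 °C. Cycle repeated 35 times. Ciprofloxacin, vancomycin and rifampin passaged in parallel.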

Structure (SMILES) | MIC (S. aureus ATCC 29213 [1]) [µg/mL] | MIC (S. aureus ATCC 43300) [µg/mL] | MIC (S. aureus ATCC BAA-41) [µg/mL] | MIC (S. aureus ATCC BAA-1747) [µg/mL] | MIC (S. aureus ATCC BAA-1720) [µg/mL] | MIC (E. faecalis ATCC 29212) [µg/mL] | MIC (E. faecium ATCC 49624) [µg/mL] | MIC (E. faecium ATCC 700221) [µg/mL] | MIC [2] [µg/mL] | MIC (E. coli ATCC 25922) [µg/mL] | MIC (E. coli ATCC 8739) [µg/mL] | MIC against antibiotics resistant E. coli mutant NDM-1 strain (E. coli ATCC BAA-2469) [µg/mL] | Increase of MIC after 35 passages (S. aureus ATCC 29213 [3]) [fold]
Cc1cc(/C=C2\Sc3ccccc3N2CCCN2CCCCC2)c2ccccc2[n+]1C.[I-] [Compound 4a3, (Z)-1,2-Dimethyl-4-((3-(3-(piperidin-1-yl)propyl)benzo[d]thiazol-2(3H)-ylidene)methyl)quinolin-1-ium iodide] | 32 | 32 | 8 | 32 | 32 | 64 | 32 | 32 | 8 | 4 | 4 |  | 
C[n+]1c(/C=C/c2ccc(O)cc2)cc(/C=C2\Sc3ccccc3N2CCCN2CCCC2)c2ccccc21.[I-] [Compound 4d2, 2-((E)-4-Hydroxystyryl)-1-methyl-4-((Z)-(3-(3-(pyrrolidin-1-yl)propyl)benzo[d]thiazol-2(3H)-ylidene)methyl)quinolin-1-ium iodide] | 32 | 32 | 32 | 32 | 32 | 64 | 32 | 32 | 16 | 32 | 32 |  | 
C[n+]1ccc(/C=C2\Sc3ccccc3N2CCCN2CCCCC2)c2ccccc21.[I-] [Compound 4b3, (Z)-1-Methyl-4-((3-(3-(piperidin-1-yl)propyl)benzo[d]thiazol-2(3H)-ylidene)methyl)quinolin-1-ium iodide] | 32 | 8 | 4 | 8 | 16 | > 64 | 32 | 32 | 2 | 2 | 4 |  | 
C[n+]1c(/C=C/c2c[nH]c3ccccc23)cc(/C=C2\Sc3ccccc3N2CCCN2CCCC2)c2ccccc21.[I-] [Compound 4d1, 2-((E)-2-(1H-Indol-3-yl)vinyl)-1-methyl-4-((Z)-(3-(3-(pyrrolidin-1-yl)propyl)benzo[d]thiazol-2(3H)-ylidene)methyl)quinolin-1-ium iodide] | 16 | 8 | 4 | 8 | 8 | 32 | 8 | 16 | 2 | 4 | 16 |  | 
CSc1ccc(/C=C/c2cc(/C=C3\Sc4ccccc4N3CCCN3CCCC3)c3ccccc3[n+]2C)cc1.[I-] [Compound 4d3, 1-Methyl-2-((E)-4-(methylthio)styryl)-4-((Z)-(3-(3-(pyrrolidin-1-yl)propyl)benzo[d]thiazol-2(3H)-ylidene)methyl)quinolin-1-ium iodide] | 16 | 32 | 32 | 32 | 32 | 64 | 64 | 32 | 16 |  | 32 |  | 
CC1(C)S[C@@H]2[C@H](NC(=O)[C@H](N)c3ccccc3)C(=O)N2[C@H]1C(=O)O [amp, ampicillin, reference compound] | > 64 | > 64 | > 64 | > 64 | > 64 | 0.5 (≈ 1.43 µM) | 0.25 (≈ 0.715 µM) | > 64 | > 64 | 1 (≈ 2.86 µM) | 2 (≈ 5.72 µM) | > 64 | 
COc1cccc(OC)c1C(=O)N[C@@H]1C(=O)N2[C@@H]1SC(C)(C)[C@@H]2C(=O)O [meth, methicillin, reference compound] | 0.5 (≈ 1.31 µM) | 512 (≈ 1350 µM) | 1020 (≈ 2690 µM) | 256 (≈ 673 µM) | 1020 (≈ 2690 µM) | 1 (≈ 2.63 µM) | 4 (≈ 10.5 µM) | 1.5 (≈ 3.94 µM) | 0.5 (≈ 1.31 µM) | 2 (≈ 5.26 µM) | > 64 | > 64 | 
CN[C@H](CC(C)C)C(=O)N[C@H]1C(=O)N[C@@H](CC(N)=O)C(=O)N[C@H]2C(=O)N[C@H]3C(=O)N[C@H](C(=O)N[C@H](C(=O)O)c4cc(O)cc(O)c4-c4cc3ccc4O)[C@H](O)c3ccc(c(Cl)c3)Oc3cc2cc(c3O[C@@H]2O[C@H](CO)[C@@H](O)[C@H](O)[C@H]2O[C@H]2C[C@](C)(N)[C@H](O)[C@H](C)O2)Oc2ccc(cc2Cl)[C@H]1O [van, vancomycin, reference compound] | 2 (≈ 1.38 µM) | 2 (≈ 1.38 µM) | 2 (≈ 1.38 µM) | 1 (≈ 0.69 µM) | 0.5 (≈ 0.345 µM) | 2 (≈ 1.38 µM) | 0.5 (≈ 0.345 µM) | 1020 (≈ 707 µM) | > 64 | > 64 | > 64 | > 64 | 512
O=C(O)c1cn(C2CC2)c2cc(N3CCNCC3)c(F)cc2c1=O [ciprofloxacin] |  |  |  |  |  |  |  |  |  |  |  |  | 32
C[n+]1c(/C=C/c2ccc(O)cc2)cc(/C=C2\Sc3ccccc3N2CCCN2CCOCC2)c2ccccc21.[I-] [Compound 4c2, 2-((E)-4-Hydroxystyryl)-1-methyl-4-((Z)-(3-(3-morpholinopropyl)benzo[d]thiazol-2(3H)-ylidene)methyl)quinolin-1-ium iodide] | 16 | 16 | 8 | 16 | 32 | 16 | 8 | 4 | 4 | 4 | 32 |  | 
CO[C@H]1/C=C/O[C@@]2(C)Oc3c(C)c(O)c4c(O)c(c(/C=N/N5CCN(C)CC5)c(O)c4c3C2=O)NC(=O)/C(C)=C\C=C\[C@H](C)[C@H](O)[C@@H](C)[C@@H](O)[C@@H](C)[C@H](OC(C)=O)[C@@H]1C [rif, rifampin, reference compound] | 0.5 (≈ 0.608 µM) | < 0.125 | < 0.125 | < 0.125 | < 0.125 | 0.5 (≈ 0.608 µM) | < 0.125 | < 0.125 | 1 (≈ 1.22 µM) | 4 (≈ 4.86 µM) | 8 (≈ 9.72 µM) | > 64 | 8192
C[n+]1c(/C=C/c2c[nH]c3ccccc23)cc(/C=C2\Sc3ccccc3N2CCCN2CCOCC2)c2ccccc21.[I-] [Compound 4c1, 2-((E)-2-(1H-Indol-3-yl)vinyl)-1-methyl-4-((Z)-(3-(3-morpholinopropyl)benzo[d]thiazol-2(3H)-ylidene)methyl)quinolin-1-ium iodide] | 16 | 16 | 16 | 16 | 16 | 16 | 16 | 8 | 2 | 8 | 64 |  | 
